From ChEMBL document CHEMBL1138791, “Acyl sulfonamide anti-proliferatives: benzene substituent structure-activity relationships for a novel class of antitumor agents” (J Med Chem, 2004) come the findings set out here.

Experiment [1] is described as follows: Diameter of zone of inhibition for cell colony formation of normal fibroblast at the dose of 210 ug; Range is 0-11.375. The class given is functional, Homo sapiens. Summed up:
(§1)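 Soft agar disk diffusion: leukemia (L1210), solid tumor (HCT116, or colon H15) and normal fibroblast cells seeded in soft agar in separate 60 mm dishes. Compound applied to a filter paper disk (dose in μg/disk) set on the agar. Colony-formation inhibition zones read after 6–7 days at 37 °C. 200 zone units = 6.5 mm; 950 = total inhibition; a range marks partial colony shrinkage. n > 2 unless noted.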

The test system of experiment [2] is L1210. In words: Diameter of zone of inhibition for cell colony formation of leukemia L1210 at the dose of 210 ug. The class given is functional, Mus musculus. In outline:
as §1

Experiment [3] relates to Mus musculus. The experiment can be described thus: Tumor growth delay of human HCT116 colorectal carcinoma in mice after intravenous administration at dose of 63 mg/kg. The class given is functional. In outline:
(§2)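 Female nude mice were implanted with HCT116 tumour tissue from donor mice and randomized once tumours averaged 100 mm3. The sodium salt in saline (pH 7.4) was given by iv bolus on days 1–5 and 8–12. Tumour volumes were recorded twice weekly. TGD = T − C, the time to reach 500 mm3 taken from a fitted tumour-growth model.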

Experiment [4] deals with Mus musculus. The experiment can be described thus: Tumor growth delay of human HCT116 colorectal carcinoma in mice after intravenous administration at dose of 32 mg/kg. Format: functional. Summed up:
as §2

Experiment [5] is described as follows: Diameter of zone of inhibition for cell colony formation of solid tumor H15 at the dose of 210 ug. Format: functional, Homo sapiens. In outline: as §1
Experiment [6] has as its system HCT-116. In words: Diameter of zone of inhibition for cell colony formation of solid tumor HCT116 at the dose of 190 ug. Format: functional, Homo sapiens. Summed up: as §1
Experiment [7] has as its system L1210. The experiment can be described thus: Diameter of zone of inhibition for cell colony formation of leukemia L1210 at the dose of 190 ug. The class given is functional, Mus musculus. Summed up: as §1
Experiment [8] can be described thus: Diameter of zone of inhibition for cell colony formation of normal fibroblast at the dose of 190 ug; Range is 0-2.275. The class given is functional, Homo sapiens. In outline: as §1
A short description of experiment [9]: Diameter of zone of inhibition for cell colony formation of normal fibroblast at the dose of 190 ug; Range is 0-.975. Format: functional, Homo sapiens. In outline:
as §1

Experiment [10] relates to Mus musculus. The experiment can be described thus: Tumor growth delay of human HCT116 colorectal carcinoma in mice after intravenous administration at dose of 64 mg/kg. The class given is functional. In outline:
as §2

Experiment [11] relates to HCT-116. In words: Growth inhibitory activity against human colon HCT116 cell line. The class given is functional. Summed up: (§3)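 Cell-line screen run at NCI by published procedures. […] The mean graph midpoint is taken across all human cancer cell lines successfully tested.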
Another experiment relates to MCF7. In words: Growth inhibitory activity against human breast MCF-7 cell line. The class given is functional. In outline: as §3
The test system of experiment [12] is Mus musculus. In words: Tumor growth delay of human HCT116 colorectal carcinoma in mice after intravenous administration at dose of 85 mg/kg. Format: functional. In outline: as §2
For a further experiment, the system named is SW-620. The experiment can be described thus: Growth inhibitory activity against human colon SW620 cell line. Format: functional. In outline:
as §3

For the next experiment, the system named is HT-29. The experiment can be described thus: Growth inhibitory activity against human colon HT-29 cell line. The class given is functional. Summed up: as §3
The subject of the next experiment is HL-60. In words: Growth inhibitory activity against human leukemia HL-60 (TB) cell line. The class given is functional. More on the design: unit not given here.
The next experiment has as its system NCI-H522. In words: Growth inhibitory activity against human lung NCI-H522 cell line. Format: functional. In outline:
as §3

In experiment [13] the test system is Mus musculus. In words: Tumor growth delay of human HCT116 colorectal carcinoma in mice after intravenous administration at dose of 128 mg/kg. Format: functional. In outline: as §2
Experiment [14] concerns Panel (Carcinoma cell lines). In words: Mean graph mid point value for cytotoxic activity against human cancer cell lines was determined. The class given is functional. Summed up: as §3
A further experiment relates to RXF 393. In words: Growth inhibitory activity against human renal RXF-393 cell line. Format: functional. In outline:
as §3

In experiment [15] the test system is HCT-116. In words: Diameter of zone of inhibition for cell colony formation of solid tumor HCT116 at the dose of 210 ug. The class given is functional, Homo sapiens. Summed up: (§4)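 HCT116, L1210 leukaemia and normal fibroblast cells were seeded in soft agar in separate 60 mm dishes. The compound was applied to a filter-paper disk laid on the agar. Colony-formation inhibition zones were read after 6–7 days at 37 °C and expressed in zone units (200 units = 6.5 mm; 950 = total inhibition; 0 = none). n > 2 unless otherwise indicated.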

Experiment [16] can be described thus: Diameter of zone of inhibition for cell colony formation of normal fibroblast at the dose of 210 ug; Range is 0-2.6. The class given is functional, Homo sapiens. Summed up: as §1
Experiment [17] has as its system L1210. In words: Diameter of zone of inhibition for cell colony formation of leukemia L1210 at the dose of 200 ug. Format: functional, Mus musculus. Summed up: as §1
Experiment [18] can be described thus: Diameter of zone of inhibition for cell colony formation of normal fibroblast at the dose of 200 ug; Range is 0-4.875. Format: functional, Homo sapiens. Summed up:
as §1

In experiment [19] the test system is HCT-116. In words: Diameter of zone of inhibition for cell colony formation of solid tumor HCT116 at the dose of 200 ug. Format: functional, Homo sapiens. In outline: as §4
A short description of experiment [20]: Diameter of zone of inhibition for cell colony formation of normal fibroblast at the dose of 200 ug; Range is 0-11. The class given is functional, Homo sapiens. In outline: as §1
The test system of experiment [21] is L1210. The experiment can be described thus: Diameter of zone of inhibition for cell colony formation of L1210 leukemia cell lines at the dose of 200 ug. Format: functional, Mus musculus. In outline: as §1

`O=C(NS(=O)(=O)c1ccc(Cl)cc1)c1ccc(Br)cc1Cl`: the Inhibition in experiment [1] is reported as 11.37 mm; with L1210 [2], 6.5 mm; in experiment [5] it was 14.95 mm. For the same compound, the Growth delay with Mus musculus [3] was 23 days; with Mus musculus [4], 12 days.
On to `O=C(NS(=O)(=O)c1ccc(Cl)cc1)c1ccc(Cl)cc1`, for which the values for the Inhibition (with HCT-116 [6]; in the experiment with L1210 [7]; in experiment [8]) were 10.72 mm, 5.85 mm and 2.27 mm, respectively.
Take `O=C(NS(=O)(=O)c1ccc(Cl)cc1)c1cccc(Br)c1`: the Inhibition is 0.97 mm in experiment [9], 10.4 mm with HCT-116 [6] and 6.82 mm in the experiment with L1210 [7].
With `O=C(NS(=O)(=O)c1ccccc1)c1ccc(Cl)cc1Cl`, the Growth delay came out at 14 days in the experiment on Mus musculus [10], 15 days in the experiment with Mus musculus [12] and 22 days in the experiment with Mus musculus [13]. For the same compound, the GI50 in the experiment on HCT-116 [11] amounted to 5.4 µM; in the experiment on MCF7 it was 18.9 µM; with SW-620, 8.6 µM; in the experiment with HT-29, 52 µM; with HL-60, 32.9; with NCI-H522 it was 18.7 µM. Also, the GI50 with RXF 393 amounted to 4.3 µM. Further, the MGM in experiment [14] amounted to 33.1.
As for `O=C(NS(=O)(=O)c1ccc(Cl)cc1)c1cc(Cl)cc(Cl)c1`, the Inhibition in the experiment with L1210 [2] was found to be 4.87 mm; in the experiment on HCT-116 [15] it was 10.72 mm; in experiment [16], 2.6 mm.
Turning to `O=C(NS(=O)(=O)c1ccc(Cl)cc1)c1ccc(Cl)c(Cl)c1`, the Inhibition with L1210 [17] stood at 6.5 mm; in [18], 4.87 mm; in the experiment on HCT-116 [19] it was 13 mm.
As to `O=C(NS(=O)(=O)c1ccc(Cl)cc1)c1ccc(Cl)cc1Cl`, the Inhibition was 11 mm in [20], 6.5 mm with L1210 [21] and 19.5 mm in the experiment with HCT-116 [19]. Also, the GI50 in the experiment on HCT-116 [11] is 5.3 µM; with MCF7, 1.5 µM; with SW-620, 39.6 µM; in the experiment on HT-29 it was 54.8 µM; in the experiment on HL-60 it was 34.7; in the experiment with NCI-H522, 8.6 µM. The compound further yielded a GI50 with RXF 393 of 11 µM. For the same compound, the MGM in experiment [14] is on record as 26.3.
